Our source for the Activity, Ratio and IC50 values is ChEMBL document CHEMBL1129495, “Highly selective bradykinin agonists and antagonists with replacement of proline residues by N-methyl-D- and L-phenylalanine” (J Med Chem, 1996).

For experiment [1], the species on record is Cavia porcellus. The experiment in a line: Agonistic activity against selectivity for smooth muscle contraction in guinea pig ileum. It is filed as functional, Muscle tissue. In a few lines:
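Isolated terminal ileum (1.5 cm) from guinea pigs fasted 16 h, in Tyrode at 37 °C. Isotonic contractions recorded under 0.5 g resting tension. Agonist activity measured by Schild 4-point method against BK doses of 1 and 2 nM, expressed as percent of BK activity.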

The species named for experiment [2] is Rattus norvegicus. The experiment in a line: Agonistic activity against selectivity for smooth muscle contraction in rat uterus. It is filed as functional, Muscle tissue. The method, boiled down:
(§1)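 Uteri from female Wistar rats (180–200 g) given diethylstilbestrol 100 µg/kg sc 16 h before use. Distal horns held in de Jalon solution at 28 °C under 0.5 g resting tension, with isotonic contractions recorded. BK was dosed every 4 min and left in the bath 45 s. Agonist activity by Schild 4-point method, expressed as percent of BK activity.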

Experiment [3] in a line: Selectivity for rat uterus is expressed as the ratio RUT/GPI. It is filed as functional. In a few lines: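 Ratio of agonist activity (percent of BK) in estrus rat uterus to that in guinea pig ileum, both from isotonic contraction assays using the Schild 4-point method.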
Experiment [4] in a line: Inhibitory activity against low affinity binding site of Bradykinin receptor in guinea pig ileum. It is filed as tissue-based. As to conditions: Cavia porcellus. The method, boiled down:
(§2)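 Fresh rat myometrial or guinea pig ileum membranes (0.3–0.5 mg protein) incubated 30 min at 4 °C with 0.05 nM [3H]BK and increasing peptide concentrations. Buffer: 25 mM TES pH 6.8, 1 µM captopril, 1 mM DTE, bacitracin, BSA. Samples filtered on PEI-treated GF/C and counted. High- and low-affinity IC50s from Tobler–Engel analysis; duplicates.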

Experiment [5] can be described thus: Inhibitory activity against low affinity binding site of Bradykinin receptor in rat uterus membrane was reported. Format: cell membranes. The method, boiled down:
as §2

The species named for experiment [6] is Cavia porcellus. The experiment in a line: Antagonistic activity was evaluated in Guinea pig ileum assay. Format: functional. Set-up: scale not given: the % may be the effect or the level left. In a few lines:
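Guinea pig terminal ileum in Tyrode at 37 °C under 0.5 g tension, isotonic recording. Analog added 5 min before a cumulative BK dose–response curve (maximum at 0.3 µM BK). pA2 is the negative log of the antagonist concentration that reduces the effect of a double BK dose to that of a single dose. Means of 3–7 determinations.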

Experiment [7] is filed under the species Cavia porcellus. Put plainly: Antagonistic activity was evaluated in Guinea pig lung strip assay. It is filed as functional. Set-up: scale not given: the % may be the effect or the level left. The method, boiled down:
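Lower-lobe lung strips (2–3 mm) from guinea pigs (400–600 g) in Krebs–Henseleit at 37 °C under 1 g load, with isometric tension recorded. After 1 h equilibration, peptide was given 5 min before an ED50 dose of BK. Cumulative BK curves covered 0.01–10 µM. pA2 by the van Rossum method.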

The species entered for experiment [8] is Rattus norvegicus. Put plainly: Agonistic activity was evaluated in Estrus Rat Uterus Assay. Format: functional. The method, boiled down:
as §1

Square brackets hold non-standard residues; d marks the D form. Peptide text beside a SMILES is read from it. Phe(4-guanidino) = N=C(N)Nc1ccc(C[C@H](N)C(=O)O)cc1; 2Thi = N[C@@H](Cc1cccs1)C(=O)O; Aib = CC(C)(N)C(=O)O

Turning to H-RPPGFSPFK-OH, the Activity was determined as 20% in the experiment listed under Cavia porcellus [1] and 0.2% in the experiment filed under Rattus norvegicus [2]. In addition, in experiment [3], the Ratio is recorded as 0.01.

Turning to `CN(C(=O)[C@H](CO)NC(=O)[C@H](Cc1ccccc1)NC(=O)CNC(=O)[C@@H]1CCCN1C(=O)[C@@H]1CCCN1C(=O)[C@H](CCCN=C(N)N)NC(=O)[C@H](N)CCCN=C(N)N)[C@@H](Cc1ccccc1)C(=O)N[C@@H](Cc1ccccc1)C(=O)N[C@@H](CCCN=C(N)N)C(=O)O` [listing 1 of 2 here], the IC50 was found to be 1 nM in experiment [4] and 33 nM in experiment [5].

`CC[C@@H](C)[C@@H](N)C(=O)N[C@@H](CO)C(=O)N[C@@H](CCCN=C(N)N)C(=O)N1CCC[C@H]1C(=O)N1CCC[C@H]1C(=O)NCC(=O)N[C@@H](Cc1ccccc1)C(=O)N[C@@H](CO)C(=O)N1CCC[C@H]1C(=O)N[C@@H](Cc1ccccc1)C(=O)N[C@@H](CCCN=C(N)N)C(=O)O`: the Activity in the experiment filed under Cavia porcellus [1] came out at 11%; in the experiment filed under Rattus norvegicus [2], 271%. Besides, the Ratio in experiment [3] is 25.

For the compound `N=C(N)Nc1ccc(C[C@H](NC(=O)[C@H](Cc2ccccc2)NC(=O)[C@@H]2CCCN2C(=O)[C@H](CO)NC(=O)[C@H](Cc2ccccc2)NC(=O)CNC(=O)[C@@H]2CCCN2C(=O)[C@@H]2CCCN2C(=O)[C@@H](N)Cc2ccc(NC(=N)N)cc2)C(=O)O)cc1` (H-[Phe(4-guanidino)]PPGFSPF[Phe(4-guanidino)]-OH), the Activity in the experiment listed under Cavia porcellus [1] was 2%; in the experiment listed under Rattus norvegicus [2], 0.001%. In experiment [3], the Ratio was determined as 0.001.

For the compound `CN(C(=O)[C@H](CO)NC(=O)[C@H](Cc1ccccc1)NC(=O)CNC(=O)[C@@H]1C[C@@H](O)CN1C(=O)[C@@H]1CCCN1C(=O)[C@H](CCCN=C(N)N)NC(=O)[C@H](N)CCCN=C(N)N)[C@H](Cc1ccccc1)C(=O)N(C)[C@@H](Cc1ccccc1)C(=O)N[C@@H](CCCN=C(N)N)C(=O)O`, the Activity in the experiment listed under Cavia porcellus [6] was found to be 0.01%; in the experiment listed under Cavia porcellus [7], 0.45%; in the experiment listed under Rattus norvegicus [8] it was 40%. For the same compound, in experiment [3], the Ratio turned out to be 4000.

In the case of `CC(C)(NC(=O)[C@H](CO)NC(=O)[C@H](Cc1ccccc1)NC(=O)CNC(=O)[C@@H]1CCCN1C(=O)[C@@H]1CCCN1C(=O)[C@@H](N)CCCN=C(N)N)C(=O)N[C@@H](Cc1ccccc1)C(=O)N[C@@H](CCCN=C(N)N)C(=O)O` (H-RPPGFS[Aib]FR-OH), the values for the Activity in the experiment filed under Cavia porcellus [1] and in the experiment filed under Rattus norvegicus [2] were 418% and 55%, respectively. For the same compound, the Ratio in experiment [3] was determined as 0.13.

As for `NC(N)=NCCC[C@H](NC(=O)[C@H](Cc1ccccc1)NC(=O)[C@@H](Cc1ccccc1)NC(=O)CNC(=O)[C@H](Cc1ccccc1)NC(=O)CNC(=O)[C@@H]1CCCN1C(=O)[C@@H]1CCCN1C(=O)[C@@H](N)CCCN=C(N)N)C(=O)O`, the Activity in the experiment filed under Cavia porcellus [1] came to 0.3%; in the experiment listed under Rattus norvegicus [2], 31%. Further, the Ratio in experiment [3] is given as 100.

Turning to `CN(C(=O)[C@H](CO)NC(=O)[C@H](Cc1cccs1)NC(=O)CNC(=O)[C@@H]1C[C@@H](O)CN1C(=O)[C@@H]1CCCN1C(=O)[C@H](CCCN=C(N)N)NC(=O)[C@H](N)CCCN=C(N)N)[C@H](Cc1ccccc1)C(=O)N[C@@H](Cc1ccccc1)C(=O)N[C@@H](CCCN=C(N)N)C(=O)O`, the Activity in the experiment filed under Cavia porcellus [6] is given as 0.006%; in the experiment listed under Cavia porcellus [7], 0.04%; in the experiment filed under Rattus norvegicus [8], 86%. In addition, the Ratio in experiment [3] amounted to 10000.

As for `NC(N)=NCCC[C@H](NC(=O)[C@H](Cc1cccs1)NC(=O)[C@@H]1CCCN1C(=O)[C@H](CO)NC(=O)[C@H](Cc1ccccc1)NC(=O)CNC(=O)[C@@H]1CCCN1C(=O)[C@@H]1CCCN1C(=O)[C@@H](N)CCCN=C(N)N)C(=O)O` (H-RPPGFSP[2Thi]R-OH), the Activity in the experiment filed under Cavia porcellus [1] came out at 40%; in the experiment listed under Rattus norvegicus [2], 500%. Also, in experiment [3], the Ratio is given as 13.

For the compound `CC(C)(NC(=O)[C@@H](Cc1c[nH]c2ccccc12)NC(=O)[C@H](Cc1ccccc1)NC(=O)CNC(=O)[C@@H]1CCCN1C(=O)[C@@H]1CCCN1C(=O)[C@@H](N)CCCN=C(N)N)C(=O)N[C@@H](Cc1ccccc1)C(=O)N[C@@H](CCCN=C(N)N)C(=O)O`, the Activity in the experiment filed under Cavia porcellus [1] is given as 226%; in the experiment filed under Rattus norvegicus [2] it was 100%. In addition, in experiment [3], the Ratio turned out to be 0.442.

Turning to `CC(C)(NC(=O)[C@@H](Cc1ccc(Cl)cc1)NC(=O)C(Cc1ccccc1)NC(=O)CNC(=O)[C@@H]1CCCN1C(=O)[C@@H]1CCCN1C(=O)[C@@H](N)CCCN=C(N)N)C(=O)NC(Cc1ccccc1)C(=O)N[C@@H](CCCN=C(N)N)C(=O)O` (stereo in doubt), the Activity is 321% in the experiment listed under Cavia porcellus [1] and 97% in the experiment filed under Rattus norvegicus [2]. In addition, the Ratio in experiment [3] is 0.3.

On to `CC(C)(NC(=O)[C@@H](Cc1ccccc1)NC(=O)[C@H](Cc1ccccc1)NC(=O)CNC(=O)[C@@H]1CCCN1C(=O)[C@@H]1CCCN1C(=O)[C@@H](N)CCCN=C(N)N)C(=O)N[C@@H](Cc1ccccc1)C(=O)N[C@@H](CCCN=C(N)N)C(=O)O`, for which the Activity in the experiment listed under Cavia porcellus [1] was 426%; in the experiment listed under Rattus norvegicus [2], 124%. Also, the Ratio in experiment [3] stood at 0.291.

Regarding `NC(N)=NCCC[C@H](NC(=O)[C@H](Cc1cccs1)NC(=O)[C@@H]1CCCN1C(=O)[C@H](CO)NC(=O)[C@H](Cc1cccs1)NC(=O)CNC(=O)[C@@H]1CCCN1C(=O)[C@@H]1CCCN1C(=O)[C@@H](N)CCCN=C(N)N)C(=O)O` (H-RPPG[2Thi]SP[2Thi]R-OH), the Activity in the experiment filed under Cavia porcellus [1] was 200%; in the experiment filed under Rattus norvegicus [2], 1000%. Also, the Ratio in experiment [3] is recorded as 5.

Regarding `CN(C(=O)[C@H](CO)NC(=O)[C@H](Cc1ccccc1)NC(=O)CNC(=O)[C@@H]1CCCN1C(=O)[C@@H]1CCCN1C(=O)[C@H](CCCN=C(N)N)NC(=O)[C@H](N)CCCN=C(N)N)[C@@H](Cc1ccccc1)C(=O)N[C@@H](Cc1ccccc1)C(=O)N[C@@H](CCCN=C(N)N)C(=O)O` [listing 2 of 2 here], the Activity in the experiment filed under Cavia porcellus [6] stood at 0.07%; in the experiment listed under Cavia porcellus [7] it was 0.08%; in the experiment listed under Rattus norvegicus [8], 0.5%.

On to `NC(N)=NCCC[C@@H](N)C(=O)N[C@@H](CCCN=C(N)N)C(=O)N1CCC[C@H]1C(=O)N1C[C@H](O)C[C@H]1C(=O)NCC(=O)N[C@@H](Cc1cccs1)C(=O)N[C@@H](CO)C(=O)N1CCC[C@H]1C(=O)N[C@@H](Cc1cccs1)C(=O)N[C@@H](CCCN=C(N)N)C(=O)O`, for which the Activity in the experiment filed under Cavia porcellus [1] was determined as 7%; in the experiment listed under Rattus norvegicus [2] it was 237%. For the same compound, the Ratio in experiment [3] was 30.

Consider `CN(C(=O)[C@H](CO)NC(=O)[C@H](Cc1ccccc1)N(C)C(=O)CNC(=O)[C@@H]1C[C@@H](O)CN1C(=O)[C@@H]1CCCN1C(=O)[C@H](CCCN=C(N)N)NC(=O)[C@H](N)CCCN=C(N)N)[C@H](Cc1ccccc1)C(=O)N(C)[C@@H](Cc1ccccc1)C(=O)N[C@@H](CCCN=C(N)N)C(=O)O`, for which the values for the Activity in the experiment listed under Cavia porcellus [6], in the experiment filed under Cavia porcellus [7] and in the experiment filed under Rattus norvegicus [8] were 0.005%, 0.5% and 15%, respectively. For the same compound, the Ratio in experiment [3] is given as 3000.

Consider `CN(C(=O)[C@H](CO)NC(=O)[C@H](Cc1ccccc1)NC(=O)CNC(=O)[C@@H]1CCCN1C(=O)[C@@H]1CCCN1C(=O)[C@@H](N)CCCN=C(N)N)[C@@H](Cc1ccccc1)C(=O)N[C@@H](Cc1ccccc1)C(=O)N[C@@H](CCCN=C(N)N)C(=O)O`, for which the IC50 in experiment [4] came to 700 nM; in experiment [5], 500 nM. Besides, the Activity in the experiment filed under Cavia porcellus [6] was found to be 0.03%; in the experiment listed under Cavia porcellus [7], 0.1%; in the experiment listed under Rattus norvegicus [8] it was 0.2%.
